Experimental data as given in ChEMBL document CHEMBL4725329, “Anti-proliferative potential of triphenyl substituted pyrimidines against MDA-MB-231, HCT-116 and HT-29 cancer cell lines” (Bioorg Med Chem Lett, 2020).

What was measured:
HCT-116 [1] = assay: Induction of apoptosis in human HCT-116 cells assessed as late apoptotic cells at 5 uM measured after 24 hrs by annexin-V/FITC staining based flow cytometry analysis (reference value: 2.4 %); assay type: functional
HCT-116 [2] = assay: Induction of apoptosis in human HCT-116 cells assessed as necrotic cells at 5 uM measured after 24 hrs by annexin-V/FITC staining based flow cytometry analysis (reference value: 0.2 %); assay type: functional
HCT-116 [3] = assay: Antiproliferative activity against human HCT-116 cells assessed as inhibition of cell proliferation measured after 48 hrs by MTT assay; assay type: functional, cell-based; settings: HCT-116, 48 h
Procedure, shortened: (§1)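 Cells were exposed to test compounds at 1, 5, 10 and 25 µM for 48 h, with each concentration run in triplicate. Untreated cells served as control. Cell viability was measured and IC₅₀ values were derived as mean ± SD of three independent experiments.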

HT-29 = assay: Antiproliferative activity against human HT-29 cells assessed as inhibition of cell proliferation measured after 48 hrs by MTT assay; assay type: functional, cell-based; settings: HT-29, 48 h; procedure, shortened: as §1
Tubulin (Homo sapiens) [4] = molecular target: T1, Tubulin (Homo sapiens) (UniProt P68371+Q9H4B7+P0DPH7+P68366+Q13509+Q71U36+P04350+Q3ZCM7+P07437+P68363+Q9BQE3+Q6PEY2+Q13885+Q9BVA1+Q9BUF5); assay: Inhibition of tubulin polymerization in human HCT-116 cells assessed as cell cycle arrest at G1/G0 phase at 12.5 uM measured after 24 hrs by propidium iodide staining based analysis; parameters: scale not given: the % may be the effect or the level left
MDA-MB-231 = assay: Antiproliferative activity against human MDA-MB-231 cells assessed as inhibition of cell proliferation measured after 48 hrs by MTT assay; assay type: functional, cell-based; settings: MDA-MB-231, 48 h; procedure, shortened: as §1
HCT-116 [5] = assay: Induction of apoptosis in human HCT-116 cells assessed as early apoptotic cells at 5 uM measured after 24 hrs by annexin-V/FITC staining based flow cytometry analysis (reference value: 0.3 %); assay type: functional
Tubulin (Homo sapiens) [6] = molecular target: T1, Tubulin (Homo sapiens); assay: Inhibition of tubulin polymerization in human HCT-116 cells assessed as cell cycle arrest at G2/M phase at 12.5 uM measured after 24 hrs by propidium iodide staining based analysis; parameters: scale not given: the % may be the effect or the level left
HCT-116 [7] = assay: Induction of apoptosis in human HCT-116 cells assessed as live cells at 5 uM measured after 24 hrs by annexin-V/FITC staining based flow cytometry analysis (reference value: 97.1 %); assay type: functional

IC50 (HCT-116 [3]) | IC50 (HT-29) | Activity (Tubulin (Homo sapiens) [4]) | IC50 (MDA-MB-231) | Activity (Tubulin (Homo sapiens) [6]) | SMILES | Activity (HCT-116 [1]) | Activity (HCT-116 [2]) | Activity (HCT-116 [5]) | Activity (HCT-116 [7])
> 25 µM | > 25 µM | – | 2.44 µM | – | COc1cc(-c2cc(-c3cccc([N+](=O)[O-])c3)nc(-c3ccccc3)n2)cc(OC)c1OC | – | – | – | –
4.32 µM | 3.17 µM | – | > 25 µM | – | COc1cc(-c2cc(-c3ccc(Br)cc3)nc(-c3ccccc3)n2)cc(OC)c1OC | – | – | – | –
12.3 µM | > 25 µM | – | 1.01 µM | – | COc1cc(-c2cc(-c3ccc(N)cc3)nc(-c3ccccc3)n2)cc(OC)c1OC | – | – | – | –
4.93 µM | 4.73 µM | 78.5% | 3.24 µM | 8.1% | COc1cc(-c2cc(-c3cccc4ccccc34)nc(-c3ccccc3)n2)cc(OC)c1OC | 49.6% | 0.3% | 26.4% | 23.7%
17 µM | > 25 µM | – | 5.11 µM | – | COc1cc(-c2cc(-c3cccs3)nc(-c3ccccc3)n2)cc(OC)c1OC | – | – | – | –
5.89 µM | 4.96 µM | 11.3% | 0.81 µM | 79.5% | COc1cc(-c2cc(-c3ccc(O)cc3O)nc(-c3ccccc3)n2)cc(OC)c1OC | 35.2% | 0.6% | 35.4% | 28.7%
7.98 µM | 6.23 µM | – | > 25 µM | – | COc1cc(-c2cc(-c3ccc(Cl)cc3)nc(-c3ccccc3)n2)cc(OC)c1OC | – | – | – | –

More lines, now with the values behind:

SMILES | IC50 (HCT-116 [3]) | IC50 (HT-29) | Activity (Tubulin (Homo sapiens) [4]) | IC50 (MDA-MB-231) | Activity (Tubulin (Homo sapiens) [6]) | Activity (HCT-116 [1]) | Activity (HCT-116 [2]) | Activity (HCT-116 [5]) | Activity (HCT-116 [7])
COc1ccc(-c2cc(-c3cc(OC)c(OC)c(OC)c3)nc(-c3ccccc3)n2)cc1 | 4.78 µM | 4.23 µM | 5.6% | 3.39 µM | 88.8% | 48.3% | 0.9% | 22.5% | 28.3%
COc1cc(-c2cc(-c3ccc(C)cc3)nc(-c3ccccc3)n2)cc(OC)c1OC | 15.7 µM | > 25 µM | – | 5.11 µM | – | – | – | – | –
COc1cc(-c2cc(-c3cccc(O)c3)nc(-c3ccccc3)n2)cc(OC)c1OC | 20.4 µM | > 25 µM | – | 1.99 µM | – | – | – | – | –
COc1cc(-c2cc(-c3ccc(O)cc3)nc(-c3ccccc3)n2)cc(OC)c1OC | 11.8 µM | 11.3 µM | – | 1.6 µM | – | – | – | – | –
COc1ccc(-c2cc(-c3cc(OC)c(OC)c(OC)c3)nc(-c3ccccc3)n2)c(OC)c1 | > 25 µM | > 25 µM | – | 1.44 µM | – | – | – | – | –
COc1cc2c(c(OC)c1OC)-c1ccc(OC)c(=O)cc1[C@@H](NC(C)=O)CC2 [COLCHICINE] | 5.13 µM | 5.19 µM | – | 0.93 µM | – | 56.4% | 2.9% | 1.9% | 38.8%
COc1cc(-c2cc(-c3ccccc3)nc(-c3ccccc3)n2)cc(OC)c1OC | 9.95 µM | 7.93 µM | – | 5.87 µM | – | – | – | – | –
